B1: GTP:AMP phosphotransferase AK3, mitochondrial (Rattus norvegicus), P29411 (protein)
chain: MGASGRLLRAVIMGAPGSGKGTGSSRITKHFELKHLSSGDLLRQNMLQGTEIAVLAKSFIDQGKLIPDDDMTRLALHELKNLTQCSWLLDGFPRTLPQAEALDRVYQIDTVINLNVPFEVIKLRLTARWIHPASGRVYNIEFNPPKTVGIDDLTGEPLIQREDDKPETVIKRLKAYEAQTEPVLQYYQKKGVLETFSGTETNKIRPHVYSFLQMKVPETIQKASVTP
B2: Adenylate kinase isoenzyme 1 (Rattus norvegicus), P39069 (protein)
chain: MEDKLKKAKIIFVVGGPGSGKGTQCEKIVQKYGYTHLSTGDLLRAEVSSGSSRGKMLSSIMEKGELVPLETVLDMLRDAMLAKVDSSNGFLIDGYPREVKQGEEFERKIAQPTLLLYVDAGPETMTQRLLKRGETSGRVDDNEETIKKRLETYYKATEPVISFYDKRGIVRKVNAEGSVDTVFSQVCTYLDSLK

Tests used:
[1] = substrate: O=C(CI)NCCCCCNc1ncnc2c1ncn2[C@@H]1O[C@H](COP(=O)(O)OP(=O)(O)OP(=O)(O)O)[C@@H](O)[C@H]1O; assay: (§1) Activity of Sprague-Dawley rat liver adenylate kinase 3 by Lineweaver-Burk plot analysis
How it was run: (§2)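 Substrate kinetics in a pyruvate kinase/lactate dehydrogenase-coupled assay: 0.1 M Tris-HCl pH 7.6, 2 mM MgSO4, 0.12 M KCl, 0.3 mM PEP, 0.38 mM NADH, 0.25 mM AMP. A340 change over 5 min at 23 °C. Derivatives screened first at ca. 0.8 mM. Five or more substrate levels; KM and Vmax (relative to ATP) taken from linear Lineweaver-Burk plots.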

[2] = substrate: Nc1ncnc2c1nc(SCCO)n2[C@@H]1O[C@H](COP(=O)(O)OP(=O)(O)OP(=O)(O)O)[C@@H](O)[C@H]1O; assay: as §1; how it was run: as §2
[3] = substrate: CCCSc1nc2c(N)ncnc2n1[C@@H]1O[C@H](COP(=O)(O)OP(=O)(O)OP(=O)(O)O)[C@@H](O)[C@H]1O; assay: as §1; how it was run: as §2
[4] = substrate: CCSc1nc2c(N)ncnc2n1[C@@H]1O[C@H](COP(=O)(O)OP(=O)(O)OP(=O)(O)O)[C@@H](O)[C@H]1O; assay: as §1; how it was run: as §2
[5] = substrate: Nc1ncnc2c1ncn2[C@@H]1O[C@H](COP(=O)(O)OP(=O)(O)OP(=O)(O)O)[C@@H](O)[C@H]1O; assay: as §1; how it was run: as §2
[6] = substrate: CSc1nc2c(N)ncnc2n1[C@@H]1O[C@H](COP(=O)(O)OP(=O)(O)OP(=O)(O)O)[C@@H](O)[C@H]1O; assay: as §1; how it was run: as §2
[7] = substrate: O=C(CI)NCCCCCNc1ncnc2c1ncn2[C@@H]1O[C@H](COP(=O)(O)OP(=O)(O)OP(=O)(O)O)[C@@H](O)[C@H]1O; assay: (§3) Activity of Sprague-Dawley rat liver adenylate kinase 3 by Lineweaver-Burk plot analysis relative to ATP; how it was run: as §2
[8] = substrate: Nc1ncnc2c1nc(SCCO)n2[C@@H]1O[C@H](COP(=O)(O)OP(=O)(O)OP(=O)(O)O)[C@@H](O)[C@H]1O; assay: as §3; how it was run: as §2
[9] = substrate: CCCSc1nc2c(N)ncnc2n1[C@@H]1O[C@H](COP(=O)(O)OP(=O)(O)OP(=O)(O)O)[C@@H](O)[C@H]1O; assay: as §3; how it was run: as §2
[10] = substrate: CCSc1nc2c(N)ncnc2n1[C@@H]1O[C@H](COP(=O)(O)OP(=O)(O)OP(=O)(O)O)[C@@H](O)[C@H]1O; assay: as §3; how it was run: as §2
[11] = substrate: Nc1ncnc2c1ncn2[C@@H]1O[C@H](COP(=O)(O)OP(=O)(O)OP(=O)(O)O)[C@@H](O)[C@H]1O; assay: as §3; how it was run: as §2
[12] = substrate: CSc1nc2c(N)ncnc2n1[C@@H]1O[C@H](COP(=O)(O)OP(=O)(O)OP(=O)(O)O)[C@@H](O)[C@H]1O; assay: as §3; how it was run: as §2
[13] = substrate: Nc1ncnc2c1ncn2[C@@H]1O[C@H](COP(=O)(O)OP(=O)(O)OP(=O)(O)O)[C@@H](O)[C@H]1O; settings: Rattus norvegicus; Sprague-Dawley
[14] = substrate: O=C(CI)NCCCCCNc1ncnc2c1ncn2[C@@H]1O[C@H](COP(=O)(O)OP(=O)(O)OP(=O)(O)O)[C@@H](O)[C@H]1O; assay: (§4) Activity of Sprague-Dawley rat muscle adenylate kinase by Lineweaver-Burk plot analysis relative to ATP; how it was run: as §2
[15] = substrate: CCCSc1nc2c(N)ncnc2n1[C@@H]1O[C@H](COP(=O)(O)OP(=O)(O)OP(=O)(O)O)[C@@H](O)[C@H]1O; assay: as §4; how it was run: as §2
[16] = substrate: Nc1ncnc2c1ncn2[C@@H]1O[C@H](COP(=O)(O)OP(=O)(O)OP(=O)(O)O)[C@@H](O)[C@H]1O; assay: as §4; how it was run: as §2
[17] = substrate: CSc1nc2c(N)ncnc2n1[C@@H]1O[C@H](COP(=O)(O)OP(=O)(O)OP(=O)(O)O)[C@@H](O)[C@H]1O; assay: as §4; how it was run: as §2

Row | Protein | Km [1] | Km [2] | Km [3] | Km [4] | Km [5] | Km [6] | Vmax [7] | Vmax [8] | Vmax [9] | Vmax [10] | Vmax [11] | Vmax [12] | Km [13] | Vmax [14] | Vmax [15] | Vmax [16] | Vmax [17]
1 | B1 | 400 µM | 120 µM | 40 µM | 70 µM | 90 µM | 150 µM | 8.9% | 12.5% | 10.4% | 11.4% | 100% | 8.3% | – | – | – | – | –
2 | B2 | – | – | – | – | – | – | – | – | – | – | – | – | 650 µM | 0% | 0% | 100% | 0%

From ChEMBL document CHEMBL3244193, “Design of species- or isozyme-specific enzyme inhibitors. 3. Species and isozymic differences between mammalian and bacterial adenylate kinases in substituent tolerance in an enzyme-substrate complex” (J Med Chem, 1979)
